Values belong to the molecule of their own block, whether it stands above or below them. The source made the active and inactive calls. The rule behind the calls is not given here.
Assays:
[1] = molecular target: T1, Protein cereblon/Tyrosine-protein phosphatase non-receptor type 11 (Homo sapiens, UniProt Q06124+Q96SW2); assay: Protac activity at SHP2/CRBN in human MV4-11 cells assessed as SHP2 degradation at 8 nM measured after 12 hrs by Western blot analysis relative to control; format: cell-based
Outline: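 MV4-11 cells (IMDM, 10% FBS, 37 °C, 5% CO2) plated at 1.0×10^6 cells/well and exposed 12 h to 8 or 200 nM. Lysis in RIPA with protease inhibitors, then SDS-PAGE, nitrocellulose transfer and anti-human SHP2 immunoblot. SHP2 signal normalized to GAPDH and percent degradation quantified by densitometry. Reported as the average of two independent measurements.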
Target sequence in this assay (Q96SW2 whole entry partner, one chain of several): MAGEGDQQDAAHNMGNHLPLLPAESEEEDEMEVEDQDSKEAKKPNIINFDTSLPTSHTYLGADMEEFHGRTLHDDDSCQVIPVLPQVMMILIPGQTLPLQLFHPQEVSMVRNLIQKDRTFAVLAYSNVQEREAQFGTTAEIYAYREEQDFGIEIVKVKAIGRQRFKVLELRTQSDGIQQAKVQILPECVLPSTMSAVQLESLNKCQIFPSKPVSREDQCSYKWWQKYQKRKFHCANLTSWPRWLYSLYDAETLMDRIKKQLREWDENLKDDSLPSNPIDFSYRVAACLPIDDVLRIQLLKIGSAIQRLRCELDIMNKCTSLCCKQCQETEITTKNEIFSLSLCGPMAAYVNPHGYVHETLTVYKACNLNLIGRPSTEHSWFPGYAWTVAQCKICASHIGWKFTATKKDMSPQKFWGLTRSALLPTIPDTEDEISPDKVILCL

MV4-11 [2] = assay: Antiproliferative activity against human MV4-11 cells assessed as inhibition of cell proliferation measured after 72 hrs by MTS assay; format: functional, cell-based; details: MV4-11, 72 h
Outline: (§1)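 MV4;11 (ATCC, STR-authenticated) in IMDM with 10% FBS, penicillin/streptomycin, 37 °C, 5% CO2. Seeded at 1.0–4.0 × 10^4 cells/well, rested 2 h, then exposed to 0.01% DMSO or graded compound concentrations for 72 h. MTS/PMS added for 2–4 h. IC50 from sigmoidal variable-slope nonlinear regression; mean ± SEM of at least three separate assays, each in triplicate.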

[3] = molecular target: T2, Tyrosine-protein phosphatase non-receptor type 11 (Homo sapiens, UniProt Q06124); assay: Inhibition of human SHP2 catalytic activity
T2 sequence (Q06124 whole entry): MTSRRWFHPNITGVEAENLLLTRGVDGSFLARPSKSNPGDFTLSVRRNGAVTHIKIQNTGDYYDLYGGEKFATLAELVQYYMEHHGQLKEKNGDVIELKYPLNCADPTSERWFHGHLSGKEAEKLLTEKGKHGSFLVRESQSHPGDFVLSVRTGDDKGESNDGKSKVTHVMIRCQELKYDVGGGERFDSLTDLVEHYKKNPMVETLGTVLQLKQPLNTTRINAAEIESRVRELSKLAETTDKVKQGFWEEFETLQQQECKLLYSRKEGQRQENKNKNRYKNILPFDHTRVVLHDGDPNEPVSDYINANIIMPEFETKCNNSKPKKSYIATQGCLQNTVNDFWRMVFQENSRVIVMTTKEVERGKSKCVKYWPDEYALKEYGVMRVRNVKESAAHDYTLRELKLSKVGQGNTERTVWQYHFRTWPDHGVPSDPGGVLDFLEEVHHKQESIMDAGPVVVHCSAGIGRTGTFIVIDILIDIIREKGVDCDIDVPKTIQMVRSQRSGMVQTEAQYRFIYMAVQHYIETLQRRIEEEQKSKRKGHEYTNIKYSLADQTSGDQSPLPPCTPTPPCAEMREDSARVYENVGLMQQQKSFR

[4] = molecular target: T1, Protein cereblon/Tyrosine-protein phosphatase non-receptor type 11; assay: Protac activity at SHP2/CRBN in human MV4-11 cells assessed as decrease in SHP2 protein level measured after 12 hrs by Western blot analysis; format: cell-based; details: dose 8-500 nM
Outline: (§2)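 MV4-11 cells, 1.0×10^6 cells/well, treated 12 h across a concentration series. Lysed in RIPA plus protease inhibitors, separated by SDS-PAGE onto nitrocellulose and immunoblotted for SHP2 with GAPDH as loading control. Band intensities normalized to GAPDH; DC50 derived from the quantified SHP2 levels.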
Target sequence in this assay (Q96SW2 whole entry partner, one chain of several): as the sequence (Q96SW2 whole entry partner, one chain of several) above

[5] = molecular target: T1, Protein cereblon/Tyrosine-protein phosphatase non-receptor type 11; assay: Protac activity at SHP2/CRBN in human MV4-11 cells assessed as induction of SHP2 degradation measured after 12 hrs by Western blot analysis; format: cell-based; outline: as §2
[6] = molecular target: T1, Protein cereblon/Tyrosine-protein phosphatase non-receptor type 11; assay: Protac activity at SHP2/CRBN in human MV4-11 cells assessed as SHP2 degradation at 100 nM measured after 6 hrs by Western blot analysis relative to control; format: cell-based
Target sequence in this assay (Q96SW2 whole entry partner, one chain of several): as the sequence (Q96SW2 whole entry partner, one chain of several) above

[7] = molecular target: T1, Protein cereblon/Tyrosine-protein phosphatase non-receptor type 11; assay: Protac activity at SHP2/CRBN in human MV4-11 cells assessed as SHP2 degradation at 100 nM measured after 24 hrs by Western blot analysis relative to control; format: cell-based
Target sequence in this assay (Q96SW2 whole entry partner, one chain of several): as the sequence (Q96SW2 whole entry partner, one chain of several) above

MV4-11 [8] = assay: Cell cycle arrest in human MV4-11 cells assessed as accumulation at G1 phase measured after 24 hrs by PI staining based flow cytometry assay; format: functional
Outline: (§3)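 MV4-11 cells treated 24 h, then washed twice in cold PBS and fixed in ethanol overnight at 4 °C. Stained with propidium iodide plus RNase for 15 min at 37 °C. Cell-cycle distribution measured by flow cytometry.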

MV4-11 [9] = assay: Induction of apoptosis in human MV4-11 cells assessed as viable cells at 70 nM measured after 48 hrs by Annexin V/FITC-PI staining based flowcytometry assay (reference value: 91%); format: functional
MV4-11 [10] = assay: Induction of apoptosis in human MV4-11 cells assessed as early apoptotic cells at 70 nM measured after 48 hrs by Annexin V/FITC-PI staining based flowcytometry assay (reference value: 2.99%); format: functional
MV4-11 [11] = assay: Induction of apoptosis in human MV4-11 cells assessed as late apoptotic cells at 70 nM measured after 48 hrs by Annexin V/FITC-PI staining based flowcytometry assay (reference value: 5.95%); format: functional
MV4-11 [12] = assay: Induction of apoptosis in human MV4-11 cells assessed as necrotic cells at 70 nM measured after 48 hrs by Annexin V/FITC-PI staining based flowcytometry assay (reference value: 0.07%); format: functional
MV4-11 [13] = assay: Induction of apoptosis in human MV4-11 cells assessed as viable cells at 200 nM measured after 48 hrs by Annexin V/FITC-PI staining based flowcytometry assay (reference value: 91%); format: functional
MV4-11 [14] = assay: Induction of apoptosis in human MV4-11 cells assessed as early apoptotic cells at 200 nM measured after 48 hrs by Annexin V/FITC-PI staining based flowcytometry assay (reference value: 2.99%); format: functional
MV4-11 [15] = assay: Induction of apoptosis in human MV4-11 cells assessed as late apoptotic cells at 200 nM measured after 48 hrs by Annexin V/FITC-PI staining based flowcytometry assay (reference value: 5.95%); format: functional
MV4-11 [16] = assay: Induction of apoptosis in human MV4-11 cells assessed as necrotic cells at 200 nM measured after 48 hrs by Annexin V/FITC-PI staining based flowcytometry assay (reference value: 0.07%); format: functional
MV4-11 [17] = assay: Induction of apoptosis in human MV4-11 cells assessed as viable cells at 600 nM measured after 48 hrs by Annexin V/FITC-PI staining based flowcytometry assay (reference value: 91%); format: functional
MV4-11 [18] = assay: Induction of apoptosis in human MV4-11 cells assessed as early apoptotic cells at 600 nM measured after 48 hrs by Annexin V/FITC-PI staining based flowcytometry assay (reference value: 2.99%); format: functional
MV4-11 [19] = assay: Induction of apoptosis in human MV4-11 cells assessed as late apoptotic cells at 600 nM measured after 48 hrs by Annexin V/FITC-PI staining based flowcytometry assay (reference value: 5.95%); format: functional
MV4-11 [20] = assay: Induction of apoptosis in human MV4-11 cells assessed as necrotic cells at 600 nM measured after 48 hrs by Annexin V/FITC-PI staining based flowcytometry assay (reference value: 0.07%); format: functional
[21] = molecular target: T3, Tyrosine-protein phosphatase non-receptor type 11 (Homo sapiens) (UniProt Q06124); assay: Induction of SHP2 degradation in CRBN knock out human MV4-11 cells at 8 to 200 nM measured after 12 hrs by Western blot analysis; format: cell-based; details: dose 8-200 nM
T3 sequence (whole entry): T2 sequence (Q06124 whole entry)

MV4-11 [22] = assay: Cytotoxicity against CRBN knock out human MV4-11 cells assessed as cell viability measured after 72 hrs by MTS assay; format: cell-based; details: MV4-11, 72 h
Outline: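 MV4;11 cells with CRBN knocked out, cultured in IMDM with 10% FBS, penicillin/streptomycin, 37 °C, 5% CO2. Seeded at 1.0–4.0 × 10^4 cells/well, rested 2 h, then given 0.01% DMSO or graded compound concentrations for 72 h. Viability by MTS/PMS over 2–4 h. IC50 from sigmoidal variable-slope fit; mean ± SEM of ≥3 assays in triplicate.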

MV4-11 [23] = assay: Cytotoxicity against human MV4-11 cells assessed as cell viability measured after 72 hrs by MTS assay; format: functional, cell-based; details: MV4-11, 72 h; outline: as §1
MV4-11 [24] = assay: Cell cycle arrest in human MV4-11 cells assessed as accumulation at G1 phase at 200 nM measured after 24 hrs by PI staining based flow cytometry assay; format: functional; outline: as §3
[25] = Homo sapiens, MV4-11, read-out: Activity

Activity [1]: 18%
Compound: C[C@@H]1OCC2(CCN(c3cnc(Sc4cccc(NC(=O)CCC(=O)NCCCCCCCCCCCCNc5cccc6c5C(=O)N(C5CCC(=O)NC5=O)C6=O)c4Cl)c(N)n3)CC2)[C@@H]1N (some centres undefined)

Activity [1]: 8%
Compound: C[C@@H]1OCC2(CCN(c3cnc(Sc4cccc(NC(=O)CCC(=O)NCCCCCCCCCCCCCNc5cccc6c5C(=O)N(C5CCC(=O)NC5=O)C6=O)c4Cl)c(N)n3)CC2)[C@@H]1N (some centres undefined)

Activity [1]: 23%
Compound: C[C@@H]1OCC2(CCN(c3cnc(Sc4cccc(NC(=O)CCC(=O)NCCCCCCCCCNc5cccc6c5C(=O)N(C5CCC(=O)NC5=O)C6=O)c4Cl)c(N)n3)CC2)[C@@H]1N (some centres undefined)

Activity [1]: 22%
Compound: C[C@@H]1OCC2(CCN(c3cnc(Sc4cccc(NC(=O)CCC(=O)NCCCCCCCCNc5cccc6c5C(=O)N(C5CCC(=O)NC5=O)C6=O)c4Cl)c(N)n3)CC2)[C@@H]1N (some centres undefined)

Activity [1]: 0%
Compound: C[C@@H]1OCC2(CCN(c3cnc(Sc4cccc(NC(=O)CCC(=O)NCCCCCCCCCCNc5cccc6c5C(=O)N(C5CCC(=O)NC5=O)C6=O)c4Cl)c(N)n3)CC2)[C@@H]1N (some centres undefined)

Activity [1]: 6%
Compound: C[C@@H]1OCC2(CCN(c3cnc(Sc4cccc(NC(=O)CCC(=O)NCCOCCNc5cccc6c5C(=O)N(C5CCC(=O)NC5=O)C6=O)c4Cl)c(N)n3)CC2)[C@@H]1N (some centres undefined)

Activity [1]: 25%
Compound: C[C@@H]1OCC2(CCN(c3cnc(Sc4cccc(NC(=O)CCC(=O)NCCOCCOCCNc5cccc6c5C(=O)N(C5CCC(=O)NC5=O)C6=O)c4Cl)c(N)n3)CC2)[C@@H]1N (some centres undefined)

Activity [1]: 26%
Compound: C[C@@H]1OCC2(CCN(c3cnc(Sc4cccc(NC(=O)CCC(=O)NCCCCCCCCCCCNc5cccc6c5C(=O)N(C5CCC(=O)NC5=O)C6=O)c4Cl)c(N)n3)CC2)[C@@H]1N (some centres undefined)

Second part, the molecule before the results:

Compound: C[C@@H]1OCC2(CCN(c3cnc(Sc4cccc(N)c4Cl)c(N)n3)CC2)[C@@H]1N
IC50 (MV4-11 [2]): 60 nM
IC50 [3]: 17 nM

Compound: C[C@@H]1OCC2(CCN(c3cnc(Sc4cccc(NC(=O)CCC(=O)NCCCOCCOCCOCCCNc5cccc6c5C(=O)N(C5CCC(=O)NC5=O)C6=O)c4Cl)c(N)n3)CC2)[C@@H]1N (some centres undefined)
Activity [1]: 46%
Activity [4]: Dose-Dependent Effect
DC50 [5]: 6.02 nM
Activity [6]: > 50%
Activity [7]: > 90%
IC50 (MV4-11 [2]): 207 nM
Activity (MV4-11 [8]): Dose-Dependent Effect
viability at 0.07 µM (MV4-11 [9]; [25]): 87.5%
Activity (MV4-11 [10]): 4.76%
Activity (MV4-11 [11]): 8.01%
Activity (MV4-11 [12]): 0.175%
viability at 0.2 µM (MV4-11 [13]; [25]): 81%
Activity (MV4-11 [14]): 7.23%
Activity (MV4-11 [15]): 11.3%
Activity (MV4-11 [16]): 0.39%
viability at 0.6 µM (MV4-11 [17]; [25]): 76.9%
Activity (MV4-11 [18]): 7.88%
Activity (MV4-11 [19]): 14.3%
Activity (MV4-11 [20]): 0.907%
Activity [21]: inactive
IC50 (MV4-11 [22]): 2630 nM
IC50 (MV4-11 [23]): 207 nM
IC50 [3]: 202 nM

Compound: C[C@@H]1OCC2(CCN(c3cnc(Sc4cccc(NC(=O)CCC(=O)NCCOCCOCCNc5ccc6c(c5)C(=O)N(C5CCC(=O)NC5=O)C6=O)c4Cl)c(N)n3)CC2)[C@@H]1N (some centres undefined)
Activity [1]: < 5%

Compound: CC1(N)CCN(c2cnc(-c3cccc(Cl)c3Cl)c(N)n2)CC1
IC50 (MV4-11 [2]): 475 nM
Activity (MV4-11 [9]): 94%
Activity (MV4-11 [10]): 3.98%
Activity (MV4-11 [11]): 4.52%
Activity (MV4-11 [12]): 0.078%
Activity (MV4-11 [13]): 88.5%
Activity (MV4-11 [14]): 4.68%
Activity (MV4-11 [15]): 6.43%
Activity (MV4-11 [16]): 0.099%
Activity (MV4-11 [17]): 86.5%
Activity (MV4-11 [18]): 5.08%
Activity (MV4-11 [19]): 7.74%
Activity (MV4-11 [20]): 0.098%
IC50 (MV4-11 [22]): 803 nM
IC50 (MV4-11 [23]): 572 nM
Activity (MV4-11 [24]): Active

Compound: C[C@@H]1OCC2(CCN(c3cnc(Sc4cccc(NC(=O)CCC(=O)NCCOCCOCCOCCNc5ccc6c(c5)C(=O)N(C5CCC(=O)NC5=O)C6=O)c4Cl)c(N)n3)CC2)[C@@H]1N (some centres undefined)
Activity [1]: < 5%

Compound: C[C@@H]1OCC2(CCN(c3cnc(Sc4cccc(NC(=O)CCC(=O)NCCCOCCOCCOCCCNc5ccc6c(c5)C(=O)N(C5CCC(=O)NC5=O)C6=O)c4Cl)c(N)n3)CC2)[C@@H]1N (some centres undefined)
Activity [1]: 42%

Compound: C[C@@H]1OCC2(CCN(c3cnc(Sc4cccc(NC(=O)CCC(=O)NCCOCCOCCOCCNc5cccc6c5C(=O)N(C5CCC(=O)NC5=O)C6=O)c4Cl)c(N)n3)CC2)[C@@H]1N (some centres undefined)
Activity [1]: 28%

Compound: C[C@@H]1OCC2(CCN(c3cnc(Sc4cccc(NC(=O)CCC(=O)NCCOCCNc5ccc6c(c5)C(=O)N(C5CCC(=O)NC5=O)C6=O)c4Cl)c(N)n3)CC2)[C@@H]1N (some centres undefined)
Activity [1]: < 5%

From ChEMBL document CHEMBL4823250, “Discovery of thalidomide-based PROTAC small molecules as the highly efficient SHP2 degraders” (Eur J Med Chem, 2021)
